Test results published in ChEMBL document CHEMBL4619741, “Screening of chalcone analogs with anti-depressant, anti-inflammatory, analgesic, and COX-2-inhibiting effects” (Bioorg Med Chem Lett, 2020).
Calls of active or inactive are those of the source. The rule behind the calls is not given here.

Tests used:
[1] = system: Mus musculus; test: Antidepressant activity in mouse assessed as immobility time at 30 mg/kg, ip by forced swimming test (reference value: 172.3 +/- 9.67 sec); format: functional
[2] = system: Mus musculus; test: Antiinflammatory activity against dimethylbenzene-induced ear edema mouse model assessed as inhibition of ear edema at 30 mg/kg, ip pretreated with compounds followed by dimethylbenzene challenge relative to control; format: functional
How it was run: (§1)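 Intraperitoneal dosing (test agents 30 mg/kg, reference 3 mg/kg) given before topical dimethylbenzene to mouse ear. Ear inflammation was measured by weight (mg), and inhibition was expressed as percent versus control at 60 min.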

[3] = system: Mus musculus; test: Antidepressant activity in mouse assessed as reduction in duration of immobility at 30 mg/kg, ip relative to control; format: functional
[4] = system: Mus musculus; test: Antidepressant activity in mouse assessed as increase in serotonin level at 30 mg/kg, ip; format: functional, organism-based
How it was run: (§2)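 Mice under stress treated intraperitoneally (30 mg/kg), alongside normal-vehicle and stress-vehicle groups; serotonin, norepinephrine and dopamine levels measured; n = 8 per group; values as mean ± SEM; significance tested against stress vehicle and normal vehicle.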

[5] = system: Mus musculus; test: Antidepressant activity in mouse assessed as change in norepinephrine level at 30 mg/kg, ip; format: functional, organism-based; how it was run: as §2
[6] = system: Mus musculus; test: Antidepressant activity in mouse assessed as change in dopamine level at 30 mg/kg, ip; format: functional, organism-based; how it was run: as §2
[7] = target: T1, Prostaglandin G/H synthase 1 (Ovis aries, UniProt P05979); test: Inhibition of ovine COX1 by ELISA
T1 sequence (P05979 whole entry): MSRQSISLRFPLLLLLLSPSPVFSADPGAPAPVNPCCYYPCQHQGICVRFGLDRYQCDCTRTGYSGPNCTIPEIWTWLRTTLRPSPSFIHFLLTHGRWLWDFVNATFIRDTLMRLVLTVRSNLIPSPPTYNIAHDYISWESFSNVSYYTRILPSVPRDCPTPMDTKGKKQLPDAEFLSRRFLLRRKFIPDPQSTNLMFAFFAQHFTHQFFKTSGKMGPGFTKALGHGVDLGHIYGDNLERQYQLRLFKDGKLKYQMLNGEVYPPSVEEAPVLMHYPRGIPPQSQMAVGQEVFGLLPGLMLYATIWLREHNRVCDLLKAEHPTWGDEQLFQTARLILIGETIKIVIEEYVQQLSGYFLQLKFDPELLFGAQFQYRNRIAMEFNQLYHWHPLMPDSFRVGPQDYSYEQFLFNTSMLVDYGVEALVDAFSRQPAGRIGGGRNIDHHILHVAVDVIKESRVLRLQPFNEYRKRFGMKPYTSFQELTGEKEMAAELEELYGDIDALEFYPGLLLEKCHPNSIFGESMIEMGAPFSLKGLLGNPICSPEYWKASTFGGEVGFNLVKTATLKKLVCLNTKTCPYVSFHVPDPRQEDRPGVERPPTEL
How it was run: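 Ovine COX-1 inhibition followed through enzyme peroxidase activity with a colorimetric enzyme immunoassay kit; IC50 values determined; mean and SD of three measurements.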

[8] = system: Mus musculus; test: Antidepressant activity in mouse assessed as immobility time at 3 mg/kg, ip by forced swimming test (reference value: 172.3 +/- 9.67 sec); format: functional
[9] = system: Mus musculus; test: Antidepressant activity in mouse assessed as reduction in duration of immobility at 3 mg/kg, ip relative to control; format: functional
[10] = system: Mus musculus; test: Antidepressant activity in mouse assessed as increase in serotonin level at 3 mg/kg, ip; format: functional, organism-based
[11] = system: Mus musculus; test: Antidepressant activity in mouse assessed as change in norepinephrine level at 3 mg/kg, ip; format: functional, organism-based
[12] = system: Mus musculus; test: Antidepressant activity in mouse assessed as change in dopamine level at 3 mg/kg, ip; format: functional, organism-based
[13] = system: Mus musculus; test: Antiinflammatory activity against dimethylbenzene-induced ear edema mouse model assessed as inhibition of ear edema at 3 mg/kg, ip pretreated with compounds followed by dimethylbenzene challenge relative to control; format: functional; how it was run: as §1
[14] = system: Mus musculus; test: Analgesic activity in mouse assessed as inhibition of acetic acid-induced writhing at 3 mg/kg, ip relative to control; format: functional

SMILES | Time [1] [s] | inhibition in vivo at 30 mg/kg [2] [%] | inhibition in vivo at 30 mg/kg [3] [%] | other results
Cc1nc2ccccc2c(-c2ccccc2)c1C(=O)/C=C/c1ccc(N(C)C)cc1 | 47.5 | 69.7 |  | 
Cc1nc2ccccc2c(-c2ccccc2)c1C(=O)/C=C/c1ccc(C(C)C)cc1 | 22.8 | 76.8 | 86.8 | Activity [4]: Active; Activity [5]: inactive; Activity [6]: inactive; IC50 [7]: 8.95 µM
Cc1nc2ccccc2c(-c2ccccc2)c1C(=O)/C=C/c1cccc(Cl)c1 | 48.5 | 53.6 |  | 
Cc1nc2ccccc2c(-c2ccccc2)c1C(=O)/C=C/c1ccccc1F | 49.3 | 81.2 |  | 
Cc1nc2ccccc2c(-c2ccccc2)c1C(=O)/C=C/c1cccc(F)c1 | 38.3 | 69.2 | 77.8 | 
Cc1ccc(/C=C/C(=O)c2c(C)nc3ccccc3c2-c2ccccc2)cc1 | 63 | 61.3 |  | 
Cc1cccc(/C=C/C(=O)c2c(C)nc3ccccc3c2-c2ccccc2)c1 | 57.5 | 67.1 |  | 
Cc1ccccc1/C=C/C(=O)c1c(C)nc2ccccc2c1-c1ccccc1 | 86.3 | 70.9 |  | 
Cc1nc2ccccc2c(-c2ccccc2)c1C(=O)/C=C/c1cccc(Br)c1 | 13.8 | 72.9 | 92 | 
COc1ccccc1/C=C/C(=O)c1c(C)nc2ccccc2c1-c1ccccc1 | 109.3 | 62.1 |  | 
CNCCC(Oc1ccc(C(F)(F)F)cc1)c1ccccc1 (stereo unspecified) [FLUOXETINE] |  |  |  | Time [8]: 88.1 s; inhibition in vivo at 3 mg/kg [9]: 48.9%; Activity [10]: Active; Activity [11]: inactive; Activity [12]: inactive
Cc1nc2ccccc2c(-c2ccccc2)c1C(=O)/C=C/c1ccc(Cl)cc1 | 29.3 | 85.5 | 83 | 
COc1ccc(/C=C/C(=O)c2c(C)nc3ccccc3c2-c2ccccc2)cc1 | 83.5 | 66.7 |  | 
Cc1nc2ccccc2c(-c2ccccc2)c1C(=O)/C=C/c1cccc(O)c1 | 32.8 | 65.2 | 80 | 
Cc1nc2ccccc2c(-c2ccccc2)c1C(=O)/C=C/c1ccc(Cl)cc1Cl | 31.5 | 81.3 | 81 | 
Cc1nc2ccccc2c(-c2ccccc2)c1C(=O)/C=C/c1ccc(F)cc1F | 51.5 | 65.8 |  | 
Cc1nc2ccccc2c(-c2ccccc2)c1C(=O)/C=C/c1c(Cl)cccc1Cl | 52 | 46.7 |  | 
COc1ccc2c(c1)c(CC(=O)O)c(C)n2C(=O)c1ccc(Cl)cc1 [INDOMETHACIN] |  |  |  | inhibition in vivo at 3 mg/kg [13]: 51.1%; inhibition in vivo at 3 mg/kg [14]: 78.3%
Cc1nc2ccccc2c(-c2ccccc2)c1C(=O)/C=C/c1ccc(F)cc1 | 25.8 | 88.3 | 85 | Activity [4]: Active; Activity [5]: inactive; Activity [6]: inactive; IC50 [7]: 10.2 µM
Cc1nc2ccccc2c(-c2ccccc2)c1C(=O)/C=C/c1ccccc1Br | 60.3 | 55 |  | 
COc1cccc(/C=C/C(=O)c2c(C)nc3ccccc3c2-c2ccccc2)c1 | 48.5 | 74.6 |  | 
Cc1nc2ccccc2c(-c2ccccc2)c1C(=O)/C=C/c1ccccc1Cl | 136.3 | 73.2 |  | 
Cc1nc2ccccc2c(-c2ccccc2)c1C(=O)/C=C/c1ccc(Br)cc1 | 75.8 | 74.1 |  | 
COc1ccc(/C=C/C(=O)c2c(C)nc3ccccc3c2-c2ccccc2)cc1O | 52.3 | 65.5 |  | 
Cc1nc2ccccc2c(-c2ccccc2)c1C(=O)/C=C/c1ccc([N+](=O)[O-])cc1 | 46.8 | 42.9 | 72.8 | 
Cc1nc2ccccc2c(-c2ccccc2)c1C(=O)/C=C/c1ccc(O)cc1 | 79.3 | 78.8 |  | 
